This note sets out measurements from ChEMBL document CHEMBL4808187, “Antiarrhythmic Hit to Lead Refinement in a Dish Using Patient-Derived iPSC Cardiomyocytes” (J Med Chem, 2021).

The nature of series [1]: AUC in Sprague-Dawley rat at 25 mg/kg, po measured upto 25 hrs by LCMS analysis. To be noted: in vivo. Details: route oral, dose 25 mg/kg, time <=25. Type of series: ADME, organism-based.
A short description of series [2]: AUC in Sprague-Dawley rat at 5 mg/kg, iv measured upto 25 hrs by LCMS analysis. Type of series: ADME, organism-based. Details: route intravenous, dose 5 mg/kg, time <=25. To be noted: in vivo.
Series [3] can be described thus: Half life in Sprague-Dawley rat at 5 mg/kg, iv measured upto 25 hrs by LCMS analysis. Type of series: ADME, organism-based. The conditions noted are these: in vivo.
Series [4] is described as follows: Toxicity in ip dosed BALB/c mouse assessed as lethal dose. To be noted: in vivo. Type of series: organism-based.
Series [5] can be described thus: Toxicity in BALB/c mouse assessed as lethargy at 100 mg/kg, ip monitored for 30 mins. Type of series: organism-based. To be noted: in vivo, 0.5 h.
Series [6] can be described thus: Tmax in Sprague-Dawley rat at 5 mg/kg, iv measured upto 25 hrs by LCMS analysis. The conditions noted are these: in vivo. Type of series: ADME, organism-based.
Series [7] is described as follows: Toxicity in BALB/c mouse assessed as central nervous system effects at 100 mg/kg, ip. Type of series: organism-based. The conditions noted are these: in vivo.
The nature of series [8]: Cmax in Sprague-Dawley rat at 25 mg/kg, po measured upto 25 hrs by LCMS analysis. Type of series: ADME, organism-based. Details: route oral, dose 25 mg/kg, time <=25. To be noted: in vivo.
Series [9] is described as follows: Metabolic stability in human liver S9 fraction assessed as compound remaining at 50 uM after 1 hr by HPLC method. Type of series: ADME, subcellular. The conditions noted are these: read-out: Stabilty. In a few lines: (§1)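 Human liver microsomes (0.4–0.5 mg protein) or S-9 (1 mg) with 50 μM compound in 50 mM potassium phosphate pH 7.4 plus NADPH-generating system, 37 °C shaking for 0, 7, 15, 30, 60 min; stopped with cold acetonitrile; HPLC C18, isocratic water/acetonitrile with 0.05% TFA, UV 275.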

Series [10] in a line: Tmax in Sprague-Dawley rat at 25 mg/kg, po measured upto 25 hrs by LCMS analysis. Type of series: ADME, organism-based. The conditions noted are these: in vivo.
The nature of series [11]: Metabolic stability in human liver microsomes assessed as compound remaining at 50 uM after 1 hr by HPLC method. Type of series: ADME, Microsome. To be noted: read-out: Stabilty. In short, it runs like this: as §1
In general terms: Liver microsomes are a subcellular fraction often used to study metabolism.

Series [12] in a line: Cmax in Sprague-Dawley rat at 5 mg/kg, iv measured upto 25 hrs by LCMS analysis. Details: route intravenous, dose 5 mg/kg, time <=25. To be noted: in vivo. Type of series: ADME, organism-based.
Series [13] is described as follows: Oral bioavailability in Sprague-Dawley rat at 25 mg/kg measured upto 25 hrs by LCMS analysis. Type of series: ADME, organism-based. The conditions noted are these: in vivo.
Series [14] in a line: Half life in Sprague-Dawley rat at 25 mg/kg, po measured upto 25 hrs by LCMS analysis. Type of series: ADME, organism-based. The conditions noted are these: in vivo.
Series [15] concerns Heart. Kind of series: Antiarrhythmic activity in H2O2-perfused Sprague-Dawley rat heart assessed as resolution of arrhythmias to normal sinus rhythm at 10 uM after 30 to 40 mins. Type of series: functional, tissue-based. The conditions noted are these: time 30-40 min. In short, it runs like this: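 Perfused ex vivo hearts from aged rats; continuous perfusion of H2O2 (0.1 mM) induces EADs and ectopic beats progressing to VT/VF; test compound perfused at 10 μM with H2O2 still present; rhythm followed for conversion to sinus rhythm.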

A short description of series [16]: Toxicity in BALB/c mouse assessed as behavioral effects at 100 mg/kg, ip monitored for 30 mins. The conditions noted are these: in vivo, 0.5 h. Type of series: organism-based. In a few lines: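 Adult male BALB/c mice, four per compound, 100 mg/kg i.p.; behaviour (lethargy, immobilization, seizures, shaking) observed for 30 min; lethality recorded at 24 h.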

Series [17] is described as follows: Antiarrhythmic activity in patient-derived hiPSC-CMs carrying LQT3 mutation assessed as fold shortening of action potential duration relative to control. Type of series: functional, Homo sapiens, iPSC-CM.
Series [18] in a line: Antiarrhythmic activity in hiPSC-CMs assessed as cessation dose of cell beating. To be noted: human, ipsc-cm.
The nature of series [19]: Antiarrhythmic activity in hiPSC-CMs assessed as fold prolongation of action potential relative to control. The conditions noted are these: human, ipsc-cm.
A short description of series [20]: Inhibition of sodium channel (unknown origin) expressed in HEK cells assessed as reduction in peak sodium current by automated patch clamp method. Type of series: cell-based. To be noted: Homo sapiens, HEK293. In general terms: Patch clamp records ionic current or voltage across a cell membrane.
Series [21] is described as follows: Antiarrhythmic activity in patient-derived hiPSC-CMs carrying LQT3 mutation assessed as cessation dose for cell beating. Type of series: functional, Homo sapiens, iPSC-CM.
For series [22], the species on record is Homo sapiens. Description: Selectivity index, ratio of IC50 for potassium channel (unknown origin) expressed in HEK cells assessed as reduction in potassium current to IC50 for sodium channel (unknown origin) expressed in HEK cells assessed as reduction in late inward sodium current. Type of series: cell-based.
A short description of series [23]: Inhibition of potassium channel (unknown origin) expressed in CHO cells assessed as reduction in potassium current by automated patch clamp method. Type of series: cell-based.
Series [24] can be described thus: Inhibition of sodium channel (unknown origin) expressed in HEK cells assessed as reduction in late inward sodium current by automated patch clamp method. Type of series: cell-based. To be noted: Homo sapiens, HEK293.
The nature of series [25]: Antiarrhythmic activity in patient-derived hiPSC-CMs carrying LQT3 mutation assessed as shortening of action potential duration. Type of series: functional, Homo sapiens. The conditions noted are these: ipsc-cm; read-out: EC50.
Series [26] is described as follows: Antiarrhythmic activity in hiPSC-CMs assessed as dose for induction of early after depolarizations. The conditions noted are these: human, ipsc-cm.
The nature of series [27]: Antiarrhythmic activity in patient-derived hiPSC-CMs carrying LQT3 mutation assessed as shortening dose of action potential. Type of series: functional, Homo sapiens, iPSC-CM.

SMILES strings stand for the structures. Calls of active or inactive are those of the source. No cut-off for these calls is given here.

Usually AUC stands for concentration integrated over time. Read a high AUC as high exposure. For orientation: LD50 means the dose at which mortality reaches 50%. In general, Tmax refers to the time from dosing to the highest level. Usually Cmax stands for the highest concentration seen after dosing. The term bioavailability denotes the share of a dose that reaches the circulation, judged against a reference dose that is usually intravenous. Read a high bioavailability as good availability. For `Cl.N[C@H](COc1ccccc1C(F)(F)F)c1ccccc1`, the area under the curve (AUC) in [1] was found to be 1008 ng·h/mL; in series [2], 407 ng·h/mL. Also, the t1/2 is 3.8 h in series [3] and 6.5 h in series [14]. For the same compound, the LD50 in [4] is > 200 mg/kg. Also, the Activity result in series [5] and in series [7] was “Toxic” throughout. The time to peak (Tmax) in series [6] came out at 0.17 h; in series [10] it was 1.5 h. Also, the peak concentration (Cmax) in series [8] worked out at 226 ng/mL; in series [12], 219 ng/mL. Further, the remaining at 1 h, 50 µM in series [9] and in series [11] was > 95% throughout. Moreover, the bioavailability in series [13] came to 42%.

For the compound `Cl.N[C@@H](COc1ccccc1C(F)(F)F)c1ccccc1`, the AUC in [1] turned out to be 1556 ng·h/mL; in [2], 280 ng·h/mL. Further, the t1/2 was determined as 1.2 h in series [3] and 5.3 h in series [14]. Moreover, the median lethal dose (LD50) in [4] was > 200 mg/kg. In addition, the result in series [15] was Active. Further, the Activity entry in [16] was “Non-Toxic”. Moreover, the figures for the time of peak concentration (Tmax) in [6] and in [10] were 0.18 h and 1.5 h, respectively. For the same compound, the results for the Cmax in series [8] and in series [12] were 258 ng/mL and 249 ng/mL, respectively. The remaining at 1 h, 50 µM in series [9] and in series [11] was > 95% in each case. Moreover, the bioavailability in series [13] came out at 100%.

A word on the IC50: it is the concentration that inhibits the measured activity by half. As a reminder, the EC50 is the concentration that produces a half-maximal response. On to `Cc1ccc(C)c(OCC(N)C2CC2)c1.Cl` (centres undefined), for which the “fold change (FC)” value in series [17] was 1.11; in series [19], 1.686. In addition, the Activity in series [18] is 200 µM; in [21], 200 µM; in [26] it was 66 µM; in series [27] it was 66 µM. Also, the IC50 in series [20] was 162 µM; in series [23] it was 98 µM; in series [24] it was 51.8 µM. For the same compound, the Ratio IC50 in series [22] was 1.9. Moreover, the concentration for a half-maximal effect (EC50) in series [25] was determined as 0.022 µM.
